In general, MIC refers to the lowest concentration found to suppress growth. A lower MIC goes with inhibition by little substance.

Consider 34 molecules from ChEMBL document CHEMBL3120053, “Airborne antituberculosis activity of Eucalyptus citriodora essential oil” (J Nat Prod, 2014).

SMILES strings stand for the structures. Converted amounts (≈) assume the structure as drawn.

Data set [1] in a line: Partition coefficient, log K of the compound in n-hexane/methyl tert-butylether/acetonitrile 10:1:10 solvent system by HSCCC/EECCC analysis. The data set is classed as physicochemical. A digest of the protocol:
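K values derived from volumetric measurements of the HSCCC run. Fraction collection began 1 h after loading at 4 min (6 mL) per fraction. Elution ran 5 h, then sweep elution and extrusion of the stationary phase for another 5 h, giving 160 TLC-monitored fractions.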

For data set [2], the system named is Mycobacterium tuberculosis. As to the kind of experiment: Antimicrobial activity against Mycobacterium tuberculosis H37Rv assessed as growth inhibition by gaseous contact assay relative to control. The data set is classed as functional. A digest of the protocol: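 Gaseous contact (microatmosphere) assay. Virulent pan-sensitive M.tb H37Rv (ATCC 27294) frozen stocks were diluted so 100 μL gave 200−400 colonies on Middlebrook 7H11 agar, then dried 4−5 h at room temperature. 5 μL of sample in EtOAc (100 mg/mL) went on a filter disk in the inverted lid (≈70 cm3 headspace). Plates were sealed, held at 37 °C, cfu counted at 21 days, and % inhibition calculated.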

The test system of data set [3] is Mycobacterium tuberculosis. As to the kind of experiment: Antimicrobial activity against Mycobacterium tuberculosis H37Rv by BACTEC radiometric assay. The data set is classed as functional.

With `CC12CCCCC1=CC(=O)CC2` (centres undefined), the “log K” value in data set [1] is 1.55. Same read-out and setting: the figure for `C[C@@H]1CC[C@@H](C(C)(C)O)C(O)C1` (some centres undefined) is 0.87; for `C=C(C)[C@@H]1CC[C@@H](C)C[C@H]1OC(C)=O` it is 1.55; for `CC(C)=CCC/C(C)=C/CC/C(C)=C/C=O` it is 1.79. The same measure, in the same setting: the figure for `C[C@@H]1CC[C@H]2[C@@H]1[C@H]1[C@@H](CC[C@]2(C)O)C1(C)C` is 1.55.

For the molecule `C[C@H]1CC[C@@H]2[C@H]1[C@@H]1[C@H](CC[C@]2(C)O)C1(C)C`, the “log K” value in data set [1] is recorded as 1.18.

For `CC1(C)C[C@H]2[C@H]1CC[C@]1(C)CCC[C@@]2(O)C1`, in data set [1], the “log K” value turned out to be 1.6. As to `C/C1=C\CC(C)(C)/C=C/C[C@@]2(C)O[C@@H]2CC1`, the “log K” value in data set [1] worked out at 1.55. As for `C=C1CCCC(C)(C)[C@H]2C=C(C)CC[C@@H]12`, the “log K” value in data set [1] is on record as 1.6. In the case of `CC1=CC[C@H]2C(C)=CC[C@@H](C(C)C)[C@@H]2C1`, the “log K” value in data set [1] came out at 2.98. On the same count and under the same terms, the value for `CC1=CCC[C@]2(C)CC[C@@H](C(C)(C)O)C[C@@H]12` was 1.8.

`CC1=C[C@H]2[C@H](C(C)C)CC[C@@H](C)[C@]2(O)CC1`: the “log K” value in data set [1] stood at 1.8. On to `Cc1cc(C(C)(C)C)cc(C(C)(C)C)c1O`, for which, in data set [1], the “log K” value is listed as 1.79. Same read-out and setting: the value for `C=C1CC[C@@H]2[C@H]([C@@H]3[C@H](C)CC[C@H]13)C2(C)C` was 2.98. The same measure, in the same setting: the figure for `C=C(C)[C@H]1CC[C@H](C)C[C@H]1O` (relative stereo) is 0.82. Take `C=C(C)[C@H]1CC[C@@H](C)C[C@H]1O` (relative stereo): the “log K” value in data set [1] worked out at 2.98.

`CC1=C[C@@H]2C(=C(C)CC[C@H]2C(C)C)CC1` [(+)-DELTA-CADINENE]: the “log K” value in data set [1] amounted to 2.98.

Consider `CC(C)=CCC[C@H](C)CC=O` [(-)-CITRONELLAL], for which the “growth inhibition (GI)” value in data set [2] is 18%. For the same molecule, the “log K” value in data set [1] is 1.02.

In the case of `CC1=CC[C@@H](C(C)(C)O)CC1` [ALPHA-TERPINEOL], the “log K” value in data set [1] is on record as 0.82. Consider `C=C1CC/C=C(\C)CC[C@@H]2[C@@H]1CC2(C)C` [BETA-CARYOPHYLLENE], for which the “log K” value in data set [1] was determined as 2.98. For the molecule `C=C1CCC[C@]2(C)CC[C@@H](C(C)(C)O)C[C@@H]12` [BETA-EUDESMOL], the “log K” value in data set [1] amounted to 1.6.

As to `C=C(C)[C@@H]1CC[C@@]2(C)CCCC(=C)[C@@H]2C1` [BETA-SELINENE], in data set [1], the “log K” value turned out to be 1.79. In data set [3], `CC(C)=CCCC(C)CCO` (centres undefined) [CITRONELLOL] showed a minimal inhibitory concentration (MIC) of 64 µg/mL (≈ 410 µM). The “growth inhibition (GI)” value in data set [2] came to 100%. Moreover, in data set [1], the “log K” value was found to be 0.69. For the molecule `CC(=O)OCCC(C)CCC=C(C)C` (centres undefined) [CITRONELLYL ACETATE], in data set [1], the “log K” value is 1.55. On to `CC12CCC(CC1)C(C)(C)O2` [EUCALYPTOL], for which, in data set [2], the “growth inhibition (GI)” value worked out at 0%. On to `CC(C)=CCC/C(C)=C/CC/C(C)=C/CO` [FARNESOL], for which, in data set [3], the minimal inhibitory concentration (MIC) stood at 8 µg/mL (≈ 36 µM). The “log K” value in data set [1] came to 1.79. In data set [3], `CC(C)=CCC/C(C)=C/CO` [GERANIOL] yielded an MIC of 64 µg/mL (≈ 415 µM). On to `CC(C)=CCC/C(C)=C/CC/C(C)=C/CC/C(C)=C/CO` [GERANYLGERANIOL], for which the “log K” value in data set [1] is given as 1.6.

Regarding `C[C@@H]1CC[C@@H]2[C@@H]1[C@H]1[C@@H](CC[C@@]2(C)O)C1(C)C` [GLOBULOL], the “log K” value in data set [1] is given as 1.79. Turning to `C=C(C)[C@@H]1CC[C@@H](C)C[C@H]1O` [ISOPULEGOL], the “growth inhibition (GI)” value in data set [2] worked out at 64%. Moreover, the “log K” value in data set [1] came to 0.87.

Turning to `C=CC(C)(O)CCC=C(C)C` (centres undefined) [LINALOOL], in data set [1], the “log K” value was 0.74. As to `CC(C)=CCC/C(C)=C\CO` [NEROL], 128 µg/mL (≈ 830 µM) was the least that counted as inhibitory in data set [3] (MIC). For `C=C1CC[C@@H]2[C@H]([C@H]3[C@H]1CC[C@]3(C)O)C2(C)C` [SPATHULENOL], in data set [1], the “log K” value worked out at 1.18. In the case of `CC1=C[C@@H]2[C@@H](CC1)[C@@](C)(O)CC[C@H]2C(C)C` [T-CADINOL], the “log K” value in data set [1] is reported as 1.55.
